The results in this text go back to ChEMBL document CHEMBL1157101, “A series of alpha-heterocyclic carboxaldehyde thiosemicarbazones inhibit topoisomerase IIalpha catalytic activity” (J Med Chem, 2010).

One may read the IC50 as the concentration that inhibits the measured activity by half. The low end stands for greater potency in that assay, the high end for weaker potency in that assay.

In assay [1] the test system is SGC-7901. The experiment in a line: Antiproliferative activity against human SGC7901 cells after 72 hrs by sulforhodamine B assay. Format: functional, cell-based. The settings on record: SGC-7901, 72 h. A digest of the protocol:
(§1)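 Cells seeded and exposed in triplicate to graded compound concentrations for 72 h. Suspension cells read by MTT conversion to coloured product; adherent cells read by sulforhodamine B. IC50 (50% growth inhibition versus untreated control) derived by the Logit method.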

The subject of assay [2] is HeLa. The experiment in a line: Antiproliferative activity against human HeLa cells after 72 hrs by sulforhodamine B assay. The class given is functional, cell-based. A digest of the protocol: as §1
(In general: The SRB assay estimates cell density from bound dye.)

Assay [3] concerns HT-29. In words: Antiproliferative activity against human HT-29 cells after 72 hrs by sulforhodamine B assay. The class given is functional, cell-based. The settings on record: HT-29, 72 h. Summed up:
as §1

The subject of assay [4] is HL-60. The experiment in a line: Antiproliferative activity against human HL60 cells after 72 hrs by sulforhodamine B assay. The settings on record: HL-60, 72 h, in the assay text read “MTT assay” for “sulforhodamine B assay”. The class given is functional, cell-based. Summed up:
as §1

Assay [5] addresses DNA topoisomerase 2-alpha (Homo sapiens, UniProt P11388). In words: Inhibition of human topoisomerase 2 alpha-mediated decatenation of kDNA at 100 uM after 15 mins.
In assay [6] the test system is KB. The experiment in a line: Antiproliferative activity against human KB cells after 72 hrs by sulforhodamine B assay. The class given is functional, cell-based. A digest of the protocol: as §1
A short description of assay [7]: Antiproliferative activity against human KB/VCR cells after 72 hrs by sulforhodamine B assay. The class given is functional, cell-based. A digest of the protocol: as §1
The nature of assay [8]: Antiproliferative activity against human K562/A02 cells after 72 hrs by sulforhodamine B assay. The class given is functional, cell-based. The settings on record: K562/A02, 72 h, in the assay text read “MTT assay” for “sulforhodamine B assay”. A digest of the protocol: as §1
Assay [9] in a line: Antiproliferative activity against human MCF7/ADR cells after 72 hrs by sulforhodamine B assay. The settings on record: NCI/ADR-RES. The class given is functional, cell-based. A digest of the protocol: as §1

Where a name gives a salt, the structure may show the parent alone. Calls of active or inactive are those of the source. No cut-off for these calls is given here.

Chain of DNA topoisomerase 2-alpha (P11388 whole entry): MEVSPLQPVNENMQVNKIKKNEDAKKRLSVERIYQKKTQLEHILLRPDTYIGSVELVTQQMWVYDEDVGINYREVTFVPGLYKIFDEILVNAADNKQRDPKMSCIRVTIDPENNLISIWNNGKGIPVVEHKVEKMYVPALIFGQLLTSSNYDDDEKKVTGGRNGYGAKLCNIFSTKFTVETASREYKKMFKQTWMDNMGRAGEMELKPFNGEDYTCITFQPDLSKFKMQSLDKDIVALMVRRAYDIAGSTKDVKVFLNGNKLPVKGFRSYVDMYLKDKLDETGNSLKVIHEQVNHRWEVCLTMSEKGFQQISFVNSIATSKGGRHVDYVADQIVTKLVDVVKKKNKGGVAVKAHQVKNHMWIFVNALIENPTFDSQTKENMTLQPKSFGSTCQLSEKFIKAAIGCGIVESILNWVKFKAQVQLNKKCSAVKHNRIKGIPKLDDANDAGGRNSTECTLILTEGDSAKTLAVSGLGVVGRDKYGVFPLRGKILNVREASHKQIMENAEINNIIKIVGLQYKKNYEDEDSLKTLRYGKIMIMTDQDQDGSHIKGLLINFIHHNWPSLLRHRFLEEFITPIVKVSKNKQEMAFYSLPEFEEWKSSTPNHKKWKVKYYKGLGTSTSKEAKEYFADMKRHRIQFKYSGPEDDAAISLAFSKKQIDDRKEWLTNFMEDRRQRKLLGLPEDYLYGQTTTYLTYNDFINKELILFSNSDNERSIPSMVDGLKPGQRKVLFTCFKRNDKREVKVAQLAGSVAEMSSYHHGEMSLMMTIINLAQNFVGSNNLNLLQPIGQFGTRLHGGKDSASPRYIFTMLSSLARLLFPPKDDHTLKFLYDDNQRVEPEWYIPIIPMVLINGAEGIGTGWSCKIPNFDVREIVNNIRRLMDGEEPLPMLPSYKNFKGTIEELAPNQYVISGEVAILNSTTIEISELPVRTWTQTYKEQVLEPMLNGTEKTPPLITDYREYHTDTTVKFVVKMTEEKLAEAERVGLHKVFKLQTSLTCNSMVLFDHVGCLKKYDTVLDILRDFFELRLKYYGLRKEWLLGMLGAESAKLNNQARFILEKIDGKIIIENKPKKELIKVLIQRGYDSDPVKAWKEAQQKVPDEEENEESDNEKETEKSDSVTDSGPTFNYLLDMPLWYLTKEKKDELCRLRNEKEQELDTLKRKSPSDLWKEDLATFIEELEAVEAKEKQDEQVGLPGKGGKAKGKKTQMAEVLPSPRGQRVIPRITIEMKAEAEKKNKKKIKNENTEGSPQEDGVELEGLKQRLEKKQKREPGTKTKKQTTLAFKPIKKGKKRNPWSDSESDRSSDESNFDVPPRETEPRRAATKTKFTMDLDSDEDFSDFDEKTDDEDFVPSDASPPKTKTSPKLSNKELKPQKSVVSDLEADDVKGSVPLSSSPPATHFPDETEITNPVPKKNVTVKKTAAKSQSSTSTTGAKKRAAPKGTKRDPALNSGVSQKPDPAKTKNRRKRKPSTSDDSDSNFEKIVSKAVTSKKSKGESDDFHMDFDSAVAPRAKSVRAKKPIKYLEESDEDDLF

For `NC(=S)N/N=C/c1cnc2ccccc2n1`, the IC50 in assay [1], in assay [2], in assay [3] and in [4] was more than 100 µM in each case.

Turning to `NC(=S)N/N=C/c1ccc2ccccc2n1`, the IC50 in assay [1] was 32.7 µM; in assay [2] it was 0.96 µM; in assay [3], 100 µM; in assay [4], more than 100 µM. The “inhibition (active/not active)” value in assay [5] is “inactive”.

With `FC(F)(F)c1ccc(NC(=S)N/N=C/c2ccc3ccccc3n2)cc1`, the half-maximal inhibitory concentration (IC50) was 72.2 µM in assay [1], 59.1 µM in assay [2], 63.9 µM in assay [3] and 34.9 µM in assay [4].

For `S=C(N/N=C/c1ccc2ccccc2n1)Nc1ccc(Br)cc1`, the concentration for half-maximal inhibition (IC50) in [1] is 69.4 µM; in [2], 56.8 µM; in [3], 54.4 µM; in assay [4], 27.5 µM.

For the compound `N#Cc1ccc(NC(=S)N/N=C/c2ccc3ccccc3n2)cc1`, the IC50 stood at 23.7 µM in assay [1], 20 µM in assay [2], 15.6 µM in [3] and 4.66 µM in assay [4].

Turning to `CC(C)c1cccc(C(C)C)c1NC(=S)N/N=C/c1ccc2ccccc2n1`, the IC50 in [1] stood at 23.5 µM; in [2], 16.4 µM; in assay [3], 20.7 µM; in assay [4], 19.5 µM.

`NC(=S)N/N=C/c1cc2ccccc2s1`: the 50% inhibitory concentration (IC50) is more than 100 µM in assay [1], 6.77 µM in assay [2], 99.2 µM in assay [3] and more than 100 µM in [4]. In addition, the “inhibition (active/not active)” value in [5] is “inactive”.

Turning to `NC(=S)N/N=C/c1ccc2cccnc2n1`, the IC50 in [1] was more than 100 µM; in assay [2] it was more than 100 µM; in [3] it was 12.8 µM; in assay [4], more than 100 µM. In addition, in assay [5], the “inhibition (active/not active)” value was “inactive”.

Take `CC[C@]1(O)C[C@H]2CN(CCc3c([nH]c4ccccc34)[C@@](C(=O)OC)(c3cc4c(cc3OC)N(C=O)[C@H]3[C@@](O)(C(=O)OC)[C@H](OC(C)=O)[C@]5(CC)C=CCN6CC[C@]43[C@@H]65)C2)C1` [VINCRISTINE]: the results for the IC50 in assay [6] and in assay [7] were 0.01 µM and 0.84 µM, respectively.

Take `Fc1cccc(NC(=S)N/N=C/c2ccc3ccccc3n2)c1`: the IC50 in assay [1] was found to be 79.9 µM; in assay [2], 70.1 µM; in assay [3] it was 74.7 µM; in assay [4], 43.8 µM. Also, the “inhibition (active/not active)” value in assay [5] was “inactive”.

Regarding `FC(F)(F)c1ccccc1NC(=S)N/N=C/c1ccc2ccccc2n1`, the concentration for half-maximal inhibition (IC50) in assay [1] amounted to 20.7 µM; in assay [2] it was 18.8 µM; in assay [3] it was 18.1 µM; in assay [4], 13.2 µM.

Take `NC(=S)N/N=C/c1nc2ccccc2s1`: the IC50 in [1] is more than 100 µM; in assay [2], 5.35 µM; in assay [3] it was more than 100 µM; in assay [4] it was more than 100 µM. In addition, the “inhibition (active/not active)” value in [5] is “inactive”.

For the compound `Fc1ccc(NC(=S)N/N=C/c2ccc3ccccc3n2)cc1`, the IC50 in [1] was 32.3 µM; in [2], 33.2 µM; in [3], 28.5 µM; in [4], 17 µM.

As for `S=C(NCc1ccccc1)N/N=C/c1ccc2ccccc2n1`, the half-maximal inhibitory concentration (IC50) came to 53.7 µM in assay [1], 62.8 µM in assay [2], 75.7 µM in assay [3] and 21.9 µM in [4].

For `Cc1ccc(NC(=S)N/N=C/c2ccc3ccccc3n2)cc1`, the 50% inhibitory concentration (IC50) was 92.9 µM in [1], 86 µM in assay [2], 85.5 µM in assay [3] and 78.3 µM in [4].

As for `CN(C)C(=S)N/N=C/c1ccc2cccnc2n1`, the IC50 worked out at 0.63 µM in assay [1], 0.97 µM in [2], 0.41 µM in assay [3] and 0.56 µM in [4]. Moreover, in [5], the “inhibition (active/not active)” value was “Active”.

For `COc1cccc2c1C(=O)c1c(O)c3c(c(O)c1C2=O)C[C@@](O)(C(=O)CO)C[C@@H]3O[C@H]1C[C@H](N)[C@H](O)[C@H](C)O1` [DOXORUBICIN HYDROCHLORIDE], the concentration for half-maximal inhibition (IC50) amounted to 23.8 µM in assay [8] and 44.9 µM in assay [9].

For `NC(=S)N/N=C/c1nc2ccccc2c2ncccc12`, the IC50 was 7.36 µM in assay [1], 21.9 µM in assay [2], 11.5 µM in assay [3] and more than 100 µM in assay [4]. Besides, the “inhibition (active/not active)” value in assay [5] is “Active”.

On to `Cc1ccc(NC(=O)N/N=C/c2ccc3ccccc3n2)cc1`, for which the IC50 in assay [1], in assay [2], in assay [3] and in assay [4] was more than 100 µM throughout.

As to `Cc1cccc(NC(=S)N/N=C/c2ccc3ccccc3n2)c1`, the IC50 in assay [1], in assay [2], in assay [3] and in assay [4] was more than 100 µM in each case.

With `S=C(N/N=C/c1ccc2ccccc2n1)Nc1ccc(Cl)cc1`, the half-maximal inhibitory concentration (IC50) in [1] was 87.6 µM; in [2] it was more than 100 µM; in assay [3] it was 97.2 µM; in [4], more than 100 µM.

`S=C(N/N=C/c1ccc2ccccc2n1)Nc1ccccc1Br`: the half-maximal inhibitory concentration (IC50) in assay [1], in assay [2], in [3] and in assay [4] was more than 100 µM throughout.

As to `CN(C)C(=S)N/N=C/c1cnc2ccccc2n1`, the half-maximal inhibitory concentration (IC50) in [1] was found to be 0.17 µM; in assay [2], 0.75 µM; in assay [3], 0.45 µM; in assay [4] it was 0.09 µM. In assay [5], the “inhibition (active/not active)” value was “Active”.

Turning to `NC(=S)N/N=C/c1cc2cccnc2s1`, the half-maximal inhibitory concentration (IC50) was 100 µM in [1], 6.29 µM in assay [2], more than 100 µM in assay [3] and more than 100 µM in assay [4].

For the compound `Cc1csc2sc(/C=N/NC(N)=S)c(C)c12`, the IC50 in [1] was more than 100 µM; in [2], 1.12 µM; in [3], 57.5 µM; in assay [4], more than 100 µM. Besides, the “inhibition (active/not active)” value in assay [5] is “inactive”.

For the compound `Fc1ccccc1NC(=S)N/N=C/c1ccc2ccccc2n1`, the IC50 in assay [1], in assay [2], in assay [3] and in assay [4] was more than 100 µM in each case.

With `S=C(N/N=C/c1ccc2ccccc2n1)Nc1cccc(Br)c1`, the IC50 in assay [1] amounted to 78.6 µM; in [2], 70 µM; in [3], 58.9 µM; in [4], 53.8 µM.

As for `CN(C)C(=S)N/N=C/c1cc2cccnc2s1`, the IC50 in [1] was 21.4 µM; in assay [2], 48.4 µM; in assay [3], 13.4 µM; in [4], more than 100 µM. Also, the “inhibition (active/not active)” value in [5] is “Active”.

For `S=C(N/N=C/c1ccc2ccccc2n1)Nc1ccccc1`, the IC50 in assay [1] was 26.5 µM; in assay [2], 27.4 µM; in [3], 17 µM; in assay [4], 9.13 µM.

`COc1ccccc1NC(=S)N/N=C/c1ccc2ccccc2n1`: the half-maximal inhibitory concentration (IC50) was more than 100 µM in assay [1], more than 100 µM in assay [2], more than 100 µM in assay [3] and 91.7 µM in assay [4].

With `CN(C)C(=S)N/N=C/c1nc2ccccc2c2ncccc12`, the IC50 in [1] was found to be 0.04 µM; in assay [2] it was 1.72 µM; in assay [3], 0.04 µM; in assay [4] it was 0.43 µM. Further, in assay [5], the “inhibition (active/not active)” value is “Active”.

As to `Cc1ccccc1NC(=S)N/N=C/c1ccc2ccccc2n1`, the 50% inhibitory concentration (IC50) in assay [1] is more than 100 µM; in [2], more than 100 µM; in assay [3] it was 42.2 µM; in assay [4] it was 73.2 µM. For the same compound, the “inhibition (active/not active)” value in [5] was “inactive”.

`COc1cccc(NC(=S)N/N=C/c2ccc3ccccc3n2)c1`: the IC50 was determined as 79.4 µM in assay [1], 74.5 µM in [2], 82.4 µM in [3] and 71.2 µM in [4].

For `S=C(N/N=C/c1ccc2ccccc2n1)Nc1cccc(Cl)c1`, the concentration for half-maximal inhibition (IC50) amounted to 61.3 µM in assay [1], 52.5 µM in assay [2], 48.1 µM in assay [3] and 28.8 µM in assay [4].

For `CN(C)C(=S)N/N=C/c1nc2ccccc2s1`, the IC50 was 0.83 µM in assay [1], 2.1 µM in assay [2], 0.25 µM in [3] and 3.68 µM in assay [4]. In addition, the “inhibition (active/not active)” value in assay [5] is “Active”.

With `COc1ccc(NC(=S)N/N=C/c2ccc3ccccc3n2)cc1`, the IC50 in assay [1] was determined as 89.6 µM; in [2], 72.6 µM; in assay [3] it was 82.3 µM; in assay [4] it was 43.8 µM.

As to `COc1ccc(C)cc1NC(=S)N/N=C/c1ccc2ccccc2n1`, the half-maximal inhibitory concentration (IC50) in assay [1], in assay [2], in assay [3] and in assay [4] was more than 100 µM in each case.
